Only some compounds are listed: those with a hit (about 2.6% of all), similar ones and a draw of the others.
GSIS activator: GLuc luminescence reporter in INS-1E cells, primary screen for activators of glucose-dependent secretion of insulin; INS-1E GLuc reporter insulin secretion, 2-3 h; activation, % at 16.6 µM; hit rate 0.61% among 370,000; AID 743287, 2014;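 active = lowest replicate activation of at least 40%, so every replicate reaches that level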;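 note: 0% = median of neutral control wells and 100% = median of IBMX positive control wells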
E-selectin induc: E-selectin induction in HUVECs, primary screen, imaging, HUVEC, immunofluorescence imaging, single point; normalized: neutral wells 0, TNF-alpha wells 100; hit rate 0.37% among 260,000; activation, % at 7.58 µM; AID 686992, 2013; P16581;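 active = mean E-selectin-positive cell signal at least 10% of the positive control, reached in at least 60% of replicates, without over 20% cell loss; inconclusive = no rule given, readout overlaps actives, possibly toxicity-flagged; inactive = the rest, including those meeting only one limit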
Target sequence (P16581 whole entry, looked up): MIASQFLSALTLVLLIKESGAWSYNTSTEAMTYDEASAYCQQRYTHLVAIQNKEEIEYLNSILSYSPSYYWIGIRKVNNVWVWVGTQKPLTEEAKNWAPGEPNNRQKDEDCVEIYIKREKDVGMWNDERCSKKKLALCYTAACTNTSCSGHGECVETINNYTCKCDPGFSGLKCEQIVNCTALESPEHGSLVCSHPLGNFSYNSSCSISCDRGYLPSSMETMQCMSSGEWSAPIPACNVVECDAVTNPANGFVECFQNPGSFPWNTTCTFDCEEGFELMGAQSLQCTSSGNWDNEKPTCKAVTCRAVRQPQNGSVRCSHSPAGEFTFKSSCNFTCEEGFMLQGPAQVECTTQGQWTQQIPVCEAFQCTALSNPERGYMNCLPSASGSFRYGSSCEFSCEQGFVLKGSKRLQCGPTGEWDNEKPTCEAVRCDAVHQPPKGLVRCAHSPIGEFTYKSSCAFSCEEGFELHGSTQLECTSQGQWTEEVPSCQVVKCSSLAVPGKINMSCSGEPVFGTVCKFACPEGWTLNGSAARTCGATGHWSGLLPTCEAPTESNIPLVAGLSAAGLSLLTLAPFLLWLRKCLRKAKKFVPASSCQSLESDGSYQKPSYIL
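assay system = HUVEC, human umbilical vein endothelial cells | input = 3,000 HUVEC seeded per well | medium = EGM-2 growth medium on 0.1% gelatin-coated wells | dosing = one compound dose added by pin transfer | signal = immunofluorescence imaging | read-out basis = % PE-positive cells | control set = TNF-alpha, DMSO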
ERAP1 HTS inh: human ERAP1 aminopeptidase inhibitors, primary screen, biochemical, single point, plate reader | Endoplasmic reticulum aminopeptidase 1 (Homo sapiens), Q9NZ08 | recombinant ERAP1, Leu-AMC fluorescence, 60 min | inhibition, % at 10.7 µM | hit rate 0.15% among 340,000 | AID 652197, 2013;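 active = mean replicate inhibition of at least 30%, or all replicates individually reaching that 30% level; inactive = mean below 30% and not every replicate reaching it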;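 note: 0% = neutral control wells and 100% = L-leucinethiol positive control wells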
DENV2 CPE rescue: inhibitors of DENV2 cytopathic effect, primary screen, cell-based, plate reader, single concentration. DENV2-infected cells, cytopathic effect rescue. CPE inhibition, % at 9.99 µM. hit rate 1.7% among 350,000; in the data active = CPE inhibition above about 20%, passing the limit was not always enough; inconclusive = no clear call, values can overlap the other calls; tested in BHK-21 cells;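 note: 0% = median of neutral control wells and 100% = median of positive control wells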
CFTR F508del cor: F508del CFTR correction, initial screen, CFBE line, single point; CFBE cells, YFP halide quenching; stimulated with forskolin plus potentiator P3; % fluorescence drop versus neutral controls; hit rate 0.36% among 350,000; activity (quench increase), % at 7.58 µM;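 active = mean added fluorescence quench of at least 8% versus neutral control, with both replicates also reaching 8%; inconclusive = only one of the mean or replicate conditions met; inactive = mean below 8% and not both replicates reaching 8%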;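 note: cells transiently co-express mutant CFTR-F508del with the halide-sensitive YFP; corrector assay measuring rescue of mutant channel to the surface after 24 h compound exposure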
miR-122 sensor: miR-122 Renilla sensor signal increase in Huh7, primary screen, miR-122 inhibitor project, cell-based, single point, plate reader | hit rate 0.3% among 340,000 | Huh7 miR-122 Renilla luciferase sensor, 48 h; neutral wells = 0, positive control = 100 | activation (reporter increase), % at 12.5 µM;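 active = mean replicate activation score at least 90 and every replicate individually at or above 90; inconclusive = only one of the two criteria met; inactive = neither criterion met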;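 note: higher luciferase means less miR-122 activity so hits act as miR-122 inhibitors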
An asterisk follows results filed as active; ? = inconclusive; nt = no result shown; ! = not confirmed by another sample; [ ] = dose if it differs, or a comment.

SMILES	GSIS activator	E-selectin induc	ERAP1 HTS inh	DENV2 CPE rescue	CFTR F508del cor	miR-122 sensor
C[C@@H]1CN([C@H](C)CO)C(=O)c2cc(NS(=O)(=O)c3ccc(Cl)cc3)ccc2O[C@@H]1CN(C)Cc1ccccc1	-4	nt	0	42*	2	-1[16.7 µM]
CCOc1ccc(C(=O)O/N=C(\N)c2ccccn2)cc1	-2	0	0	?	8.2*	-5
CC1CCC(C(C)C)C(OCC(O)CNC(C)c2ccccc2)C1 (stereo not drawn)	199*	nt	5	nt	-1	nt
Cc1ccc(S(=O)(=O)N(C)C[C@H]2Oc3ccc(NC(=O)CCCN(C)C)cc3C(=O)N([C@H](C)CO)C[C@H]2C)cc1	7	282*	0	3	1	-2[16.7 µM]
C[C@@H]1CN([C@H](C)CO)C(=O)Cc2cc(NS(=O)(=O)c3ccc(Cl)cc3)ccc2O[C@H]1CN(C)Cc1ccc(C(=O)Nc2ccccc2N)cc1	2	1	0	71*	2	nt
CCN(C(=O)CSc1nc2ccccc2c(=O)n1-c1ccccc1F)C1CCS(=O)(=O)C1 (stereo not drawn)	24	-1	1	-4	11*	-10
C[C@@H]1CN([C@@H](C)CO)S(=O)(=O)c2ccc(C#CC3CC3)cc2O[C@H]1CN(C)C(=O)Nc1cc(F)ccc1F	-20	0	nt	nt	5	12[16.7 µM]
COc1ccc(F)cc1C(=O)C1CCCN(C(=O)c2ccc(C(C)=O)s2)C1 (stereo not drawn)	76*	nt	-1	-3	-1	nt
Cc1noc(C)c1NC(=O)Nc1cccc2c1O[C@@H](CN(C)C(=O)Nc1ccc3c(c1)OCO3)[C@H](C)CN([C@H](C)CO)C2=O	8	0	0	1	-1	-1[16.7 µM]
CCNC(=O)C[C@@H]1CC[C@H]2[C@@H](COC[C@H](O)CN2C(=O)CC)O1	-6	0	0	48*	-2	-5[16.7 µM]
CCCCNC(=O)N1c2ccccc2CC1C (stereo not drawn)	7	155*	2	-11	1	11
COCC(=O)Nc1ccc2c(c1)C(=O)N(C)[C@@H]1CC[C@H](CC(=O)NCCc3ccncc3)O[C@@H]1CO2	2	0	2	12	-2	0[16.7 µM]
Cc1noc(C)c1S(=O)(=O)N(C)C[C@H]1OCCCC[C@H](C)Oc2ccc(NC(=O)Cc3ccccc3)cc2C(=O)N([C@H](C)CO)C[C@H]1C	-22	0	2	-8	-4	13[16.7 µM]
CN(C)C(=O)C[C@H]1C=C[C@H](NC(=O)C2CCOCC2)[C@@H](CO)O1	-1	0	-4	2	3	nt
Cc1cc(NC(=O)c2ccc([N+](=O)[O-])cc2)n(CCC#N)n1	-10	3	5	43*	0	0
COCC#Cc1ccc([C@@H]2[C@H]3CN(C(=O)C4CC4)CC(=O)N3[C@H]2CO)cc1	2	0	4	0	1	nt
COc1ccc(-c2cccc(NS(=O)(=O)c3cc([N+](=O)[O-])ccc3C)c2)nn1	9	6	1	-3	-2	135*
COc1cccc(S(=O)(=O)N2CC3(CN[C@H](CO)c4[nH]c5cc(OC)ccc5c43)C2)c1	32	0	-6	2	4	nt
C[C@H]1CN([C@@H](C)CO)C(=O)c2cc(-c3cncnc3)cnc2O[C@@H]1CN(C)C(=O)Cc1cccnc1	-1	0	-4	8	0	-1[16.7 µM]
CCCOc1ccc(S(=O)(=O)NCCN2CCOCC2)c2ccccc12	nt	nt	nt	nt	nt	199*
NNC(=O)c1cccnc1Oc1ccccc1	44*	0	nt	2	-2	1
COCC(=O)N1[C@H](CO)[C@@H]2c3ccccc3N(C(=O)c3cccc(OC)c3)C[C@@H]21	6	0	1	-2	-1	4[16.7 µM]
O=S1(=O)OCCC(c2ccccc2)N1Cc1ccccc1 (stereo not drawn)	6	0	1	17	1	-4
C[C@@H]1CN([C@H](C)CO)C(=O)c2cc(NS(=O)(=O)c3cccs3)ccc2O[C@@H]1CN(C)S(C)(=O)=O	8	-6	-1	5	-4	0[16.7 µM]
CC(C)CC(NC(=O)c1ccc(Cl)cc1)C(=O)OCC(=O)c1ccc2c(c1)NC(=O)CO2 (stereo not drawn)	461*	nt	nt	nt	nt	-6
SMILES	GSIS activator	E-selectin induc	ERAP1 HTS inh	DENV2 CPE rescue	CFTR F508del cor	miR-122 sensor
CO[C@@H]1CN(C)C(=O)c2cc(C#N)ccc2OC[C@H]2O[C@@H](CC[C@H]2OC)CCN(C)C(=O)[C@H]1C	3	0	1	0	-1	nt
COc1ccc(-n2c(SCC(=O)N3CCOCC3)nc(O)cc2=O)cc1	3	0	3	14	2	nt
CCOC(=O)CCNC(=O)N1CCCC(C(=O)c2cccc(Cl)c2)C1 (stereo not drawn)	2	nt	-2	1	0	-2
O=C1[C@H]2[C@@H](c3ccccc3)N[C@]3(CCCN(Cc4ccc(Cl)cc4)C3=O)[C@H]2C(=O)N1Cc1ccccc1	-33	0	-6	44*	-4	2
CO[C@H]1CN(C)C(=O)c2ccc(NC(=O)C3CC3)cc2OC[C@H](C)N(C(=O)Cc2ccccn2)C[C@H]1C	2	0	-3	8	2	nt
CC(C)Cn1nc(NC(=O)c2ccco2)c2cc3ccccc3nc21	74*	nt	-2	5	2	nt
CC1CCCN(C(=O)Cn2nnc(-c3cccnc3)n2)C1 (stereo not drawn)	nt	nt	nt	nt	nt	91*
CCC(=O)Nc1ccc2c(c1)C(=O)N(C)[C@H]1CC[C@@H](CC(=O)Nc3cccc(OC)c3)O[C@@H]1CO2	-2	0	0	11	-2	0[16.7 µM]
